How the values were obtained:
[1] = system: Rattus norvegicus; assay: Dose normalized AUC in Sprague-Dawley rat at 4 mg/kg, po; assay type: ADME, organism-based; design: dose 4 mg/kg, route oral; conditions: in vivo
Summary of the method: (§1)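 Oral exposure, dose-normalized (μM·h·kg/mg), from a PK study also run with iv dosing (rat 2 mg/kg iv, 4 mg/kg po; monkey 0.5 mg/kg iv, 1 mg/kg po). Plasma clearance, Vdss, half-life and oral bioavailability also derived.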

[2] = system: Mus musculus; assay: Unbound Cmin in 3 week po dosed CD1 nu/nu mouse xenografted with human HCT116 cells after 24 hrs; assay type: ADME, organism-based, HCT-116; conditions: in vivo
[3] = system: Mus musculus; assay: Inhibition of HDAC in CD1 nu/nu mouse tumor xenografted with human HCT116 cells assessed as plasma drug level causing increase in H2BK5 acetylation at 67 mg/kg, po tid after 4 hrs by ELISA; assay type: functional, HCT-116
[4] = Plasma protein binding in beagle dog at 2 uM; assay type: ADME, cell-free, Canis lupus familiaris; conditions: read-out: PPB (converted)
Summary of the method: (§2)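 Plasma protein binding measured in mouse, rat, dog and monkey plasma at 2 μM compound.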

[5] = system: Mus musculus; assay: Inhibition of HDAC in CD1 nu/nu mouse tumor xenografted with human HCT116 cells assessed as plasma drug level causing increase in H2BK5 acetylation at 67 mg/kg, po tid after 72 hrs by ELISA; assay type: functional, HCT-116
[6] = Plasma protein binding in rhesus monkey at 2 uM; assay type: ADME, cell-free, Macaca mulatta; conditions: read-out: PPB (converted); summary of the method: as §2
[7] = system: Mus musculus; assay: Inhibition of HDAC in CD1 nu/nu mouse tumor xenografted with human HCT116 cells assessed as plasma drug level causing increase in H2BK5 acetylation at 200 mg/kg, po qd after 72 hrs by ELISA; assay type: functional, HCT-116
[8] = Half life in rhesus monkey at 0.5 mg/kg, iv; assay type: ADME, organism-based, Macaca mulatta; design: dose 0.5 mg/kg, route intravenous; conditions: in vivo
Summary of the method: (§3)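 Intravenous dosing at 5 (mouse), 2 (rat), 0.5 (dog) and 0.5 (monkey) mg/kg. Plasma clearance, steady-state volume of distribution and half-life derived from the plasma profile.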

[9] = Half life in beagle dog at 0.5 mg/kg, iv; assay type: ADME, organism-based, Canis lupus familiaris; design: dose 0.5 mg/kg, route intravenous; conditions: in vivo; summary of the method: as §3
[10] = system: Rhesus monkey; assay: Dose normalized AUC in rhesus monkey at 1 mg/kg, po; assay type: ADME, organism-based, Macaca mulatta; design: dose 1 mg/kg, route oral; conditions: in vivo; summary of the method: as §1
[11] = system: Mus musculus; assay: Unbound Cmax in 3 week po dosed CD1 nu/nu mouse xenografted with human HCT116 cells; assay type: ADME, organism-based, HCT-116; conditions: in vivo, 504 h
[12] = Drug metabolism in liver microsomes (unknown origin) assessed as CYP-mediated oxidation; assay type: ADME
[13] = Plasma clearance in rhesus monkey at 0.5 mg/kg, iv; assay type: ADME, organism-based, Macaca mulatta; design: dose 0.5 mg/kg, route intravenous; summary of the method: as §3
[14] = in vivo; conditions: CD1 nu/nu, mouse, po, 150 mg/kg
[15] = AUC (0 to 24 hrs) in CD1 nu/nu mouse xenografted with human HCT116 cells at 350 mg/kg, po administered biweekly for 3 weeks; assay type: ADME, organism-based, HCT-116; design: time < 24 hr, dose 350 mg/kg, route oral; conditions: in vivo
Summary of the method: (§4)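 HCT116 cells (5 × 10^6/mouse) injected sc into right flank of CD1 nu/nu mice; at ~325 mm3 tumors, randomized into groups of 12. Oral dosing 21 days, once daily or biweekly, in 40% v/v PEG-400 and 25% w/v HPβCD at 20 μL/g. […] Tumor size by caliper.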

[16] = Plasma clearance in CD-1 mouse at 5 mg/kg, iv; assay type: ADME, organism-based; design: dose 5 mg/kg, route intravenous; summary of the method: as §3
[17] = AUC (0 to 24 hrs) in CD1 nu/nu mouse xenografted with human HCT116 cells at 150 mg/kg, po qd for 3 weeks; assay type: ADME, organism-based, HCT-116; design: time < 24 hr, dose 150 mg/kg, route oral; conditions: in vivo; summary of the method: as §4
[18] = Drug metabolism in human hepatocytes assessed as glucuronide conjugate level; assay type: ADME, cell-based, Hepatocyte
[19] = in vivo; conditions: CD1 nu/nu, mouse, po, 100 mg/kg
[20] = Half life in Sprague-Dawley rat at 2 mg/kg, iv; assay type: ADME, organism-based; design: dose 2 mg/kg, route intravenous; conditions: in vivo; summary of the method: as §3
[21] = system: Mus musculus; assay: Inhibition of HDAC in CD1 nu/nu mouse tumor xenografted with human HCT116 cells assessed as plasma drug level causing increase in H2BK5 acetylation at 200 mg/kg, po qd after 4 hrs by ELISA; assay type: functional, HCT-116
[22] = system: Mus musculus; assay: Inhibition of HDAC in CD1 nu/nu mouse tumor xenografted with human HCT116 cells assessed as plasma drug level causing increase in H2BK5 acetylation at 67 mg/kg, po tid after 48 hrs by ELISA; assay type: functional, HCT-116
[23] = system: Mus musculus; assay: Inhibition of HDAC in CD1 nu/nu mouse tumor xenografted with human HCT116 cells assessed as plasma drug level causing increase in H2BK5 acetylation at 100 mg/kg, po bid after 48 hrs by ELISA; assay type: functional, HCT-116
[24] = system: Mus musculus; assay: Inhibition of HDAC in CD1 nu/nu mouse tumor xenografted with human HCT116 cells assessed as plasma drug level causing increase in H2BK5 acetylation at 67 mg/kg, po tid after 1 hr by ELISA; assay type: functional, HCT-116
[25] = system: Mus musculus; assay: Inhibition of HDAC in CD1 nu/nu mouse tumor xenografted with human HCT116 cells assessed as plasma drug level causing increase in H2BK5 acetylation at 67 mg/kg, po tid after 8 hrs by ELISA; assay type: functional, HCT-116
[26] = Drug metabolism in dog hepatocytes assessed as hydrolysis of oxazolidinone group; assay type: ADME, cell-based, Canis lupus familiaris, Hepatocyte
[27] = Plasma clearance in beagle dog at 0.5 mg/kg, iv; assay type: ADME, organism-based, Canis lupus familiaris; design: dose 0.5 mg/kg, route intravenous; summary of the method: as §3
[28] = Oral bioavailability in CD-1 mouse at 10 mg/kg; assay type: ADME, organism-based; conditions: in vivo
[29] = Volume of distribution at steady state in Sprague-Dawley rat at 2 mg/kg, iv; assay type: ADME, organism-based; design: dose 2 mg/kg, route intravenous; conditions: in vivo, read-out: Vdss; summary of the method: as §3
[30] = Cmax in CD1 nu/nu mouse xenografted with human HCT116 cells at 100 mg/kg, po qd for 3 weeks; assay type: ADME, organism-based, HCT-116; design: dose 100 mg/kg, route oral; conditions: in vivo
Summary of the method: (§5)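 HCT116 cells (5 × 10^6 per mouse) injected subcutaneously into the right flank of CD1 nu/nu mice. Once tumors reached ~325 mm3, mice were randomized into groups of 12 and dosed orally for 21 days, once daily (qd) or biweekly (biw). Vehicle was 40% v/v PEG-400 plus 25% w/v HPβCD at 20 μL/g.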

[31] = Cmax in CD1 nu/nu mouse xenografted with human HCT116 cells at 350 mg/kg, po administered biweekly for 3 weeks; assay type: ADME, organism-based, HCT-116; design: dose 350 mg/kg, route oral; conditions: in vivo; summary of the method: as §5
[32] = system: Mus musculus; assay: Inhibition of HDAC in CD1 nu/nu mouse tumor xenografted with human HCT116 cells assessed as plasma drug level causing increase in H2BK5 acetylation at 67 mg/kg, po tid after 24 hrs by ELISA; assay type: functional, HCT-116
[33] = Oral bioavailability in Sprague-Dawley rat at 4 mg/kg; assay type: ADME, organism-based; conditions: in vivo
[34] = system: HCT-116; assay: cells; assay type: functional, Homo sapiens
[35] = Volume of distribution at steady state in beagle dog at 0.5 mg/kg, iv; assay type: ADME, organism-based, Canis lupus familiaris; design: dose 0.5 mg/kg, route intravenous; conditions: in vivo, read-out: Vdss; summary of the method: as §3
[36] = in vivo; conditions: CD1 nu/nu, mouse, po, 200 mg/kg
[37] = Drug metabolism in human hepatocytes assessed as carboxylic acid level; assay type: ADME, cell-based, Hepatocyte
[38] = system: Mus musculus; assay: Dose normalized AUC in CD-1 mouse at 10 mg/kg, po; assay type: ADME, organism-based; design: dose 10 mg/kg, route oral; conditions: in vivo
[39] = Oral bioavailability in beagle dog at 1 mg/kg; assay type: ADME, organism-based, Canis lupus familiaris; conditions: in vivo
[40] = Cmax in CD1 nu/nu mouse xenografted with human HCT116 cells at 200 mg/kg, po qd for 3 weeks; assay type: ADME, organism-based, HCT-116; design: dose 200 mg/kg, route oral; conditions: in vivo; summary of the method: as §5

In the case of `Nc1ccc(-c2cccs2)cc1NC(=O)c1ccc(N2CCC3(CC2)CNC(=O)O3)nc1`, the AUC/dose [1] is reported as 3 µM·kg·h/mg, the fCmin [2] is reported as 48 nM and the INH [3] is reported as 13.8 µM. It also gave a fraction unbound at 2 µM [4] of 0.024, an INH [5] of 0.3 µM and a fraction unbound at 2 µM [6] of 0.016. The INH [7] was 0.3 µM, the half-life [8] was 426 min and the half-life [9] was 84 min. The AUC/dose [10] was 1.8 µM·kg·h/mg, the fCmax [11] was 240 nM and the Drug metabolism [12] was “metabolite_notdetected”. It also gave a clearance [13] of 27 mL/min/kg, a concentration at 24 h [14] of 3.3 µM and an AUC at 24 h [15] of 566 µM·h. For the same compound, the clearance [16] was 27 mL/min/kg, the AUC at 24 h [17] was 208 µM·h and the Drug metabolism [18] was “metabolite_notdetected”. For the same compound, the concentration at 24 h [19] was 500 nM, the half-life [20] was 252 min and the INH [21] was 17.2 µM. For the same compound, the INH [22] was 0.1 µM, the INH [23] was 0.3 µM and the INH [24] was 14.9 µM. The INH [25] was 8.2 µM, the Drug metabolism [26] was “metabolite_notdetected” and the clearance [27] was 22 mL/min/kg. For the same compound, the bioavailability [28] was 82%, the Vd [29] was 0.7 L/kg and the Cmax [30] was 6.9 µM. It also gave a Cmax [31] of 32.8 µM, an INH [32] of 1.5 µM and a bioavailability [33] of 28%. It also gave a GI25 [34] of 50 nM, a GI75 [34] of 188 nM and a GI90 [34] of 367 nM. For the same compound, the Vd [35] was 2.2 L/kg, the concentration at 24 h [36] was 5 µM and the Drug metabolism [37] was “metabolite_notdetected”. For the same compound, the AUC/dose [38] was 1.1 µM·kg·h/mg, the bioavailability [39] was 17% and the Cmax [40] was 40.4 µM.
